Legend:
[1] = folding enthalpy; higher = less favourable; fluorescence melt of hairpins on a sequencing array, two-state fit; settings: sodium 0.088 M
Outline: (§1)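 On a sequenced MiSeq flow cell, library hairpins with annealed Cy3 and quencher oligos were imaged for Cy3 fluorescence in 2.5 °C steps up to 60 °C, in 50 mM Na-HEPES pH 8.0, 25 mM NaCl. Normalisation used pre-quench Cy3 and control constructs. Bootstrapped two-state fits gave melting temperature and folding enthalpy, combined by inverse variance across four replicates and with fitted temperatures raised by 9.35 °C to match UV melts.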

[2] = melting temperature; fluorescence melt of hairpins on a sequencing array, two-state fit, raised by 9.35 °C to match UV melts; settings: sodium 0.088 M
Outline: as §1

Sequence | folding enthalpy [1] [kcal/mol] | Tm [2] [°C]
GACTTAGGAAACTGAGTC ((((.((....)).)))) | -36.1 | 41.2
GGAGTCACGAAAGTGTCC (((..(((....)))))) | -13.7 | 32.1
GTGTGTGGAAACGTACAC ((((..(....)..)))) | -23.5 | 42
GGGCGTCGAAAGACCCCC (((.(((....))).))) | -16.6 | 59
GGGGGTGGAAACGCCTCC ((.((.(....).)).)) | -23.7 | 49.7
GGTGTCGAAAGACCACC ((((((....))).))) | -27.6 | 49.7
GATCCATAGATGGATC ((((((....)))))) | -33.5 | 51.2
CGAACGGAAACGTTGTCG ((((((....)))..))) | -14.1 | 36.3
GGACGCGGAAACACGTCC (((((.(....).))))) | -38.9 | 54.8
GAATGTGGAAACACGTTC (((.(((....))).))) | -32.3 | 47.8
GCGCTAGGAAACTAGTGC ((.((((....)))).)) | -44.7 | 53.3
GGCAATCCGAAAGGAGCC (((..(((....)))))) | -23.4 | 46.9
GATCACATGAGTGATC ((((((....)))))) | -42.1 | 55.7
GACCCGGGAAACCAGGCC (.((.((....)).)).) | -10.8 | 24.7
GATTCCGGAAACAGAATC (((((.(....).))))) | -23.4 | 32.1
GGAGACGAAAGTCTCTCC ((((((....)))..))) | -9.83 | 54.5
GTTCTCGAAAGAGCAAC ((((((....))).))) | -17 | 32.7
GTTGACGAAAGTCTTAAC ((((((....)))..))) | -10 | 28.1
GCTTCAGGAAACTGAAGC (((((((....))))))) | -32.9 | 66
GATCGTTGCAACGATC ((((((....)))))) | -59.5 | 59.2
GGGTCCGAAAGGAGTCCC ((((((....)))..))) | -19.6 | 46.5
GCAGTGCGAAAGCAGCGC ((..(((....)))..)) | -17 | 59.7
GGAGTAGCGAAAGCTTCC (((..(((....)))))) | -16.1 | 38.2

Sequence | folding enthalpy [1] [kcal/mol] | Tm [2] [°C]
GTGTTCGAAAGAATGCAC ((((((....)))..))) | -19.1 | 33.5
GCTCAGCGAAAGCTCAGC (((.(((....))).))) | -15 | 44.7
GGCCTGTCGAAAGACGCC (((..(((....)))))) | -18.8 | 45.2
GGCTTTCGAAAGAACGCC (((.(((....))).))) | -39.3 | 50.2
GCGACACATCGC ((((....)))) | -24.2 | 50.3
GGAGACGGAAACATCTCC (((((.(....).))))) | -31.8 | 39.5
GCTTATGGAAACATGAGC (((.(((....))).))) | -33.5 | 45.6
GCTTCCCGAAAGGGTAGC (((.(((....))).))) | -33.9 | 56.4
GATGCGGGAAACCGTATC (((.(((....))).))) | -34.4 | 50.3
GACTTCGGAAACGAGGTC (((.(((....))).))) | -35.9 | 49.9
GTGTTCGGAAACGAACGC (.(((((....))))).) | -30.3 | 59.6
GCACTAACGAAAGTTTGC (((..(((....)))))) | -15 | 32.7
GATCCTCTGGAGGATC ((((((....)))))) | -39.5 | 58.3
GATCACGGAAACGTGACC (.(((((....))))).) | -14.7 | 45.1
GCTTGGCGAAAGCTTAGC (((..((....))..))) | -16.9 | 53.4
GATCACCTAGTGATC ((((((...)))))) | -34.8 | 58.2
GATCATCATATGATC ((((((...)))))) | -35.5 | 47.2
GTTGGTCGAAAGACAAAC (((.(((....))).))) | -26.5 | 48.5
GTGAGTGGAAACACCCAC (((.(((....))).))) | -31.4 | 43.2
GCTTCCCGAAAGGGGAGC (((.(((....))).))) | -46 | 65.5
GCATTGCGAAAGCATGGC ((..(((....)))..)) | -19.9 | 45.8
GTCGATTCGAAAGAAGAC (((..(((....)))))) | -13 | 29.7
GATTTCCCGAAAGGGATC (((..(((....)))))) | -10.4 | 26.2

From the array DNA melting data of Ke et al. (doi:10.1101/2024.01.08.574731)
